The values that follow come from ChEMBL document CHEMBL1147048, “Identification of anti-prion compounds as efficient inhibitors of polyglutamine protein aggregation in a zebrafish model” (J Biol Chem, 2007).

SMILES strings stand for the structures. The source made the active and inactive calls. The rule behind the calls is not given here.

Data set [1] can be described thus: Suppression of aggregation of poly Q102-GFP mutant expressed in zebrafish embryo by filter trap assay. Summed up:
(§1)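 AB wild-type embryos were injected at the 1-2 cell stage with Q102-GFP mRNA. They were then kept in E3 with 1% DMSO plus compound (isoproterenol dissolved in water), with the chorion disrupted; controls received solvent alone. After 24 h at 28.5 °C, lysates were heated in 4% SDS/100 mM DTT, filtered through 0.2 µm cellulose acetate, probed with anti-GFP and quantified by densitometry. Solvent control was set to 100%; n=3-5 injections.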

The species named for data set [2] is Danio rerio. Nature of the data set: Effect on suppression of abnormal morphology and death of zebrafish embryo expressing Q102-GFP. In kind it is organism-based. The note with it: in vivo.
In the next data set the test system is N2a. Nature of the data set: Inhibition of aggregation of poly Q102-GFP in mouse N2a cells by filter trap assay. Format: cell-based.
The species named for data set [3] is Danio rerio. Kind of data set: Suppression of inclusion formation in zebrafish embryo expressing poly Q102-GFP protein after 24 hrs at 1 uM. Format: functional, organism-based.
A short description of data set [4]: Inhibition of detergent insoluble aggregation of mutant poly Q102-GFP expressed in zebrafish embryo at 50 uM by filter trap assay. In outline:
as §1

A short description of data set [5]: Suppression of aggregation of poly Q102-GFP protein expressed in zebrafish embryo at 10 uM by filter trap assay. Summed up: as §1

Consider `Nc1c(/N=N/c2ccc(-c3ccc(/N=N/c4cc(S(=O)(=O)O)c5ccccc5c4N)cc3)cc2)cc(S(=O)(=O)O)c2ccccc12`, for which the outcome in data set [1] was Active.

As to `Cc1cc(O)c(C)c2sc(N)nc12`, the Activity entry in the data set filed under Danio rerio [2] is listed as “Not Active”. For the same compound, the outcome (in the data set on N2a; in data set [1]) was Active.

`COc1c(C)c2c(c(O)c1C/C=C(\C)CCC(=O)O)C(=O)OC2`: in the data set listed under Danio rerio [3], the outcome was inactive.

`COc1cc(/C=N/N=C(N)N)ccc1OCc1c(C)c(C)c(Br)c(C)c1C.Cl`: the Activity entry in the data set listed under Danio rerio [2] is recorded as “Not Active”. Also, the result in the data set on N2a was Active.

As to `O=C(N/N=C/c1ccc2ccccc2c1)c1cccc(Cl)c1`, the outcome (in data set [4]; in the data set with N2a) was Active. The Activity entry in the data set filed under Danio rerio [2] is recorded as “Not Active”.

Take `O=C(N/N=C/c1ccc2ccccc2c1)c1ccc(O)c(O)c1`: the outcome (in data set [4]; in the data set with N2a) was Active. In addition, the Activity result in the data set listed under Danio rerio [2] is on record as “Not Active”.

Regarding `CC(C)NCC(O)c1ccc(O)c(O)c1` (centres undefined), the outcome in data set [5] was inactive.
